Here are results for 45 molecules from ChEMBL document CHEMBL1143782, “Alpha-aminothiazole-gamma-aminobutanoic amides as potent, small molecule CCR2 receptor antagonists” (Bioorg Med Chem Lett, 2007).

The target of one assay is T1, C-C chemokine receptor type 2 (Homo sapiens, UniProt P41597). The experiment in a line: Displacement of [125I]MCP1 from human CCR2 expressed in monocytes. The class given is cell-based. In short, it runs like this:
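Human CCR2 binding was read as inhibition of 125I-MCP-1 binding to monocyte cells stably transfected with CCR2. The assay was run in the presence of 0.5% BSA, using membranes of these cells.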
Target sequence in this assay (P41597 whole entry): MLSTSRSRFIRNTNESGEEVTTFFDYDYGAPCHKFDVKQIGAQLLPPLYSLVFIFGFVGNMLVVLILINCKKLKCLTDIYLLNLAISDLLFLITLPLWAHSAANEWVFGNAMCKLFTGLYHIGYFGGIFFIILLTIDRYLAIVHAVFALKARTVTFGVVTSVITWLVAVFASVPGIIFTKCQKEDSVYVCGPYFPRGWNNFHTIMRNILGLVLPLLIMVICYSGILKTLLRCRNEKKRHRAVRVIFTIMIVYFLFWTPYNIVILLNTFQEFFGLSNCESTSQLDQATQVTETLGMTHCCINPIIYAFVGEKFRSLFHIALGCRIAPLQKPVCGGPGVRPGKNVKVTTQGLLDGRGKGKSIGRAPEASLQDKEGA
Molecule `Nc1nc(C(CCN2CCC(c3ccc(F)cc3)CC2)C(=O)NCc2cc(C(F)(F)F)cc(C(F)(F)F)c2)cs1` (configuration not stated) showed an IC50 of 9.1 nM.
Still for that read-out and setting: then `COC(=O)Nc1nc(C(CCN2CCC(c3ccccc3)CC2)C(=O)NCc2cc(C(F)(F)F)cc(C(F)(F)F)c2)cs1` (configuration not stated), with 2.6 nM.
Same read-out and setting: then `CC(C)(C)OC(=O)Nc1nc([C@@H](CCN2CCC(c3ccccc3)CC2)C(=O)NCc2cc(C(F)(F)F)cc(C(F)(F)F)c2)cs1`, with 13.3 nM; and `CC(C)(C)C(=O)Nc1nc(C(CCN2CCC(c3ccccc3)CC2)C(=O)NCc2cc(C(F)(F)F)cc(C(F)(F)F)c2)cs1` (configuration not stated), with 18 nM; and `CCC(=O)Nc1nc(C(CCN2CCC(c3ccccc3)CC2)C(=O)NCc2cc(C(F)(F)F)cc(C(F)(F)F)c2)cs1` (configuration not stated), with 3.5 nM.
On the same count and under the same terms, then `CC(=O)Nc1nc([C@H](CCN2CCC(c3ccccc3)CC2)C(=O)NCc2cc(C(F)(F)F)cc(C(F)(F)F)c2)cs1`, with 1.8 nM.
In turn, `CNC(=O)Nc1nc([C@H](CCN2CCC3(C=Cc4ccccc43)CC2)C(=O)NCc2cc(C(F)(F)F)cc(C(F)(F)F)c2)cs1` had an IC50 of 0.8 nM.
Turning to `CS(=O)(=O)Nc1nc(C(CCN2CCC(c3ccccc3)CC2)C(=O)NCc2cc(C(F)(F)F)cc(C(F)(F)F)c2)cs1` (configuration not stated), the 50% inhibitory concentration (IC50) came to 36 nM.
Same read-out and setting: the same measure for `O=CNc1nc(C(CCN2CCC(c3ccccc3)CC2)C(=O)NCc2cc(C(F)(F)F)cc(C(F)(F)F)c2)cs1` (configuration not stated): 4 nM.
In the case of `CC(=O)Nc1nc(C(CCN2CCN(c3ccc(F)cc3)CC2)C(=O)NCc2cc(C(F)(F)F)cc(C(F)(F)F)c2)cs1` (configuration not stated), the IC50 came to 32.7 nM.
Still for that read-out and setting: the same measure for `CNC(=O)Nc1nc([C@H](CCN2CCC(c3ccccc3)CC2)C(=O)NCc2cc(C(F)(F)F)cc(C(F)(F)F)c2)cs1`: 0.43 nM; for `CC(=O)Nc1nc(C(CCN2CCC3(C=Cc4ccccc43)CC2)C(=O)NCc2cc(C(F)(F)F)cc(C(F)(F)F)c2)cs1` (configuration not stated): 1.7 nM; for `COC(=O)Nc1nc([C@H](CCN2CCC(c3ccccc3)CC2)C(=O)NCc2cc(C(F)(F)F)cc(C(F)(F)F)c2)cs1`: 3.5 nM.
Still for that read-out and setting: then `CNC(=O)Nc1nc([C@@H](CCN2CCC(c3ccccc3)CC2)C(=O)NCc2cc(C(F)(F)F)cc(C(F)(F)F)c2)cs1`, with 30 nM; and `C[C@H]1CN(CCC(C(=O)NCc2cc(C(F)(F)F)cc(C(F)(F)F)c2)c2csc(NC(=O)c3ccccc3)n2)CC[C@]12C=Cc1ccccc12` (some centres not stated), with 17 nM; and `CC(C)(C)OC(=O)Nc1nc([C@H](CCN2CCC(c3ccccc3)CC2)C(=O)NCc2cc(C(F)(F)F)cc(C(F)(F)F)c2)cs1`, with 14.3 nM.
The same measure, in the same setting: the same measure for `C[C@H]1CN(CCC(C(=O)NCc2cc(C(F)(F)F)cc(C(F)(F)F)c2)c2csc(NC(=O)Cc3ccccc3)n2)CC[C@]12C=Cc1ccccc12` (some centres not stated): 19 nM; for `O=C(Nc1nc(C(CCN2CCC(c3ccccc3)CC2)C(=O)NCc2cc(C(F)(F)F)cc(C(F)(F)F)c2)cs1)C1CC1` (configuration not stated): 3.9 nM; for `C[C@H]1CN(CCC(C(=O)NCc2cc(C(F)(F)F)cc(C(F)(F)F)c2)c2csc(N)n2)CCC12C=Cc1ccccc12` (some centres not stated): 1.3 nM.
Molecule `CNC(=O)Nc1nc(C(CCN2CCC(c3ccccc3)CC2)C(=O)NCc2cc(C(F)(F)F)cc(C(F)(F)F)c2)cs1` (configuration not stated) yielded an IC50 of 3 nM.
Still for that read-out and setting: the same measure for `CC(=O)Nc1nc(C(CCN2CCN(c3ccccc3C)CC2)C(=O)NCc2cc(C(F)(F)F)cc(C(F)(F)F)c2)cs1` (configuration not stated): 14.5 nM; for `Nc1nc(C(CCN2CCC(n3cnc4ccccc43)CC2)C(=O)NCc2cc(C(F)(F)F)cc(C(F)(F)F)c2)cs1` (configuration not stated): 28.6 nM.
On the same count and under the same terms, then `Nc1nc([C@H](CCN2CCC(c3ccccc3)CC2)C(=O)NCc2cc(C(F)(F)F)cc(C(F)(F)F)c2)cs1`, with 13.3 nM; and `Nc1nc(C(CCN2CCC3(C=Cc4ccccc43)CC2)C(=O)NCc2cc(C(F)(F)F)cc(C(F)(F)F)c2)cs1` (configuration not stated), with 7.3 nM.
The same measure, in the same setting: then `CC(=O)Nc1nc(C(CCN2CCC(c3ccc(F)cc3)CC2)C(=O)NCc2cc(C(F)(F)F)cc(C(F)(F)F)c2)cs1` (configuration not stated), with 1.8 nM.
As to `C[C@H]1CN(CCC(C(=O)NCc2cc(C(F)(F)F)cc(C(F)(F)F)c2)c2csc(NC(=O)Cc3cccs3)n2)CC[C@]12C=Cc1ccccc12` (some centres not stated), the half-maximal inhibitory concentration (IC50) was found to be 23 nM.
On the same count and under the same terms, then `CC(=O)Nc1nc(C(CCN2CCCCC2)C(=O)NCc2cc(C(F)(F)F)cc(C(F)(F)F)c2)cs1` (configuration not stated), with 13 nM.
The same measure, in the same setting: the same measure for `C[C@H]1CN(CCC(C(=O)NCc2cc(C(F)(F)F)cc(C(F)(F)F)c2)c2csc(NC(=O)c3cccnc3)n2)CC[C@]12C=Cc1ccccc12` (some centres not stated): 14 nM; for `CC(=O)Nc1nc(C(CCN2CCC3(C=Cc4ccccc43)[C@@H](C)C2)C(=O)NCc2cc(C(F)(F)F)cc(C(F)(F)F)c2)cs1` (some centres not stated): 3 nM; for `C[C@H]1CN(CCC(C(=O)NCc2cc(C(F)(F)F)cc(C(F)(F)F)c2)c2csc(NC(=O)Cc3ccccn3)n2)CC[C@]12C=Cc1ccccc12` (some centres not stated): 13 nM.
Still for that read-out and setting: then `CC(=O)Nc1nc(C(CCN2CCC(n3cnc4ccccc43)CC2)C(=O)NCc2cc(C(F)(F)F)cc(C(F)(F)F)c2)cs1` (configuration not stated), with 3 nM; and `CC(C(=O)Nc1nc(C(CCN2CC[C@]3(C=Cc4ccccc43)[C@@H](C)C2)C(=O)NCc2cc(C(F)(F)F)cc(C(F)(F)F)c2)cs1)c1ccccc1` (some centres not stated), with 74 nM.
With `Cc1ccccc1N1CCN(CCC(C(=O)NCc2cc(C(F)(F)F)cc(C(F)(F)F)c2)c2csc(N)n2)CC1` (configuration not stated), the IC50 was determined as 183 nM.
The same measure, in the same setting: the same measure for `N=C(N)Nc1nc(C(CCN2CCC(c3ccccc3)CC2)C(=O)NCc2cc(C(F)(F)F)cc(C(F)(F)F)c2)cs1` (configuration not stated): 1.3 nM; for `CC(=O)Nc1nc([C@@H](CCN2CCC(c3ccccc3)CC2)C(=O)NCc2cc(C(F)(F)F)cc(C(F)(F)F)c2)cs1`: 42 nM; for `CC(C)C(=O)Nc1nc(C(CCN2CCC(c3ccccc3)CC2)C(=O)NCc2cc(C(F)(F)F)cc(C(F)(F)F)c2)cs1` (configuration not stated): 7.4 nM.
Still for that read-out and setting: the same measure for `Nc1nc(C(CCN2CCC(c3ccccc3)CC2)C(=O)NCc2cc(C(F)(F)F)cc(C(F)(F)F)c2)cs1` (configuration not stated): 20 nM.
`O=C(NCc1cc(C(F)(F)F)cc(C(F)(F)F)c1)[C@H](CCN1CCC(c2ccccc2)CC1)c1cscn1` yielded an IC50 of 229 nM.
Same read-out and setting: the same measure for `C[C@H]1CN(CCC(C(=O)NCc2cc(C(F)(F)F)cc(C(F)(F)F)c2)c2csc(NC(=O)C3Cc4ccccc43)n2)CC[C@]12C=Cc1ccccc12` (some centres not stated): 36 nM; for `O=C(Nc1nc(C(CCN2CCC(c3ccccc3)CC2)C(=O)NCc2cc(C(F)(F)F)cc(C(F)(F)F)c2)cs1)c1ccccc1` (configuration not stated): 16 nM; for `CNC(=O)Nc1nc([C@@H](CCN2CCC3(C=Cc4ccccc43)CC2)C(=O)NCc2cc(C(F)(F)F)cc(C(F)(F)F)c2)cs1`: 5.8 nM.
Same read-out and setting: the same measure for `CC(=O)Nc1nc([C@H](CCN2CCC3(C=Cc4ccccc43)CC2)C(=O)NCc2cc(C(F)(F)F)cc(C(F)(F)F)c2)cs1`: 1.4 nM.
In turn, `CC(=O)Nc1nc([C@@H](CCN2CCC3(C=Cc4ccccc43)CC2)C(=O)NCc2cc(C(F)(F)F)cc(C(F)(F)F)c2)cs1` had an IC50 of 6.5 nM.
On the same count and under the same terms, the same measure for `CN(C)C(=O)Nc1nc(C(CCN2CCC(c3ccccc3)CC2)C(=O)NCc2cc(C(F)(F)F)cc(C(F)(F)F)c2)cs1` (configuration not stated): 2.3 nM.

The next assay deals with T1, C-C chemokine receptor type 2. The experiment in a line: Displacement of [125I]MCP-1 from human CCR2 expressed in monocytes 1 uM. Format: cell-based. In general terms: Displacement assays read how much labelled ligand stays bound in the presence of the test substance.
Target sequence in this assay (P41597 whole entry, looked up): as the sequence (P41597 whole entry) above
Consider `Nc1nc(C(CCN2CCCCC2)C(=O)NCc2cc(C(F)(F)F)cc(C(F)(F)F)c2)cs1` (configuration not stated), for which the inhibition worked out at 75%.

A further assay deals with C-C chemokine receptor type 2 (Mus musculus, UniProt P51683). Kind of assay: Displacement of [125I]MCP1 from mouse CCR2 expressed in monocytes. Format: cell-based.
Chain of C-C chemokine receptor type 2 (Mus musculus, UniProt P51683) (P51683 whole entry): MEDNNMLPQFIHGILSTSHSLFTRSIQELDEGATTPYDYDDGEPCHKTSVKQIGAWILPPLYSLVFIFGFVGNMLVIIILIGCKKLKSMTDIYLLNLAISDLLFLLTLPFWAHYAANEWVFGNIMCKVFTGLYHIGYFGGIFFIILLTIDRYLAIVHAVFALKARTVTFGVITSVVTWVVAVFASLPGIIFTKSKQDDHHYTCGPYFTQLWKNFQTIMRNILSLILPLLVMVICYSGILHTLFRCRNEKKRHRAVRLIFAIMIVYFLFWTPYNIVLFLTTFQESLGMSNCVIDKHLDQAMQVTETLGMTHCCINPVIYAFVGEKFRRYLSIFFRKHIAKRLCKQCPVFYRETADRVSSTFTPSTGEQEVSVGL
For `C[C@H]1CN(CCC(C(=O)NCc2cc(C(F)(F)F)cc(C(F)(F)F)c2)c2csc(NC(=O)c3ccccc3)n2)CC[C@]12C=Cc1ccccc12` (some centres not stated), the IC50 stood at 952 nM.
The same measure, in the same setting: the same measure for `C[C@H]1CN(CCC(C(=O)NCc2cc(C(F)(F)F)cc(C(F)(F)F)c2)c2csc(NC(=O)Cc3ccccc3)n2)CC[C@]12C=Cc1ccccc12` (some centres not stated): 165 nM; for `C[C@H]1CN(CCC(C(=O)NCc2cc(C(F)(F)F)cc(C(F)(F)F)c2)c2csc(NC(=O)Cc3cccs3)n2)CC[C@]12C=Cc1ccccc12` (some centres not stated): 81 nM; for `C[C@H]1CN(CCC(C(=O)NCc2cc(C(F)(F)F)cc(C(F)(F)F)c2)c2csc(NC(=O)c3cccnc3)n2)CC[C@]12C=Cc1ccccc12` (some centres not stated): 186 nM.
With `C[C@H]1CN(CCC(C(=O)NCc2cc(C(F)(F)F)cc(C(F)(F)F)c2)c2csc(NC(=O)Cc3ccccn3)n2)CC[C@]12C=Cc1ccccc12` (some centres not stated), the IC50 turned out to be 79 nM.
Same read-out and setting: the same measure for `CC(C(=O)Nc1nc(C(CCN2CC[C@]3(C=Cc4ccccc43)[C@@H](C)C2)C(=O)NCc2cc(C(F)(F)F)cc(C(F)(F)F)c2)cs1)c1ccccc1` (some centres not stated): 517 nM; for `C[C@H]1CN(CCC(C(=O)NCc2cc(C(F)(F)F)cc(C(F)(F)F)c2)c2csc(NC(=O)C3Cc4ccccc43)n2)CC[C@]12C=Cc1ccccc12` (some centres not stated): 111 nM.

For orientation: IC50 means the concentration that inhibits the measured activity by half. Read a high IC50 as lower potency. As usually defined, the inhibition is how much of the control response was suppressed. Read a low inhibition as little suppression.
